Converted amounts (≈) assume the structure as drawn.
Columns and labels:
Assay type in all cases: functional
[1] = test system: Mycobacterium tuberculosis; assay: Antitubercular activity against multi-drug resistant Mycobacterium tuberculosis isolate 16995 after 7 days by Alamar blue assay; details: isolate 16995, 168 h
Procedure, shortened: (§1)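 Inoculum grown to late log phase in Middlebrook 7H9 with 0.2% glycerol, 0.05% Tween 80 and 10% ADC, then washed in PBS, filtered through 8 µm to remove clumps and frozen at -80 °C. Twofold compound dilutions in 7H9-ADC-TG with 2 × 10⁵ CFU per well, 37 °C. Alamar blue and Tween 80 added on day 7, read after 16-24 h (ex 530/em 590 nm). MIC is the lowest concentration giving ≥90% fluorescence reduction versus bacterium-only controls.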

[2] = test system: Mycobacterium tuberculosis; assay: Antitubercular activity against multi-drug resistant Mycobacterium tuberculosis isolate 16883 after 7 days by Alamar blue assay; details: isolate 16883, 168 h; procedure, shortened: as §1
[3] = test system: Mycobacterium tuberculosis; assay: Antitubercular activity against multi-drug resistant Mycobacterium tuberculosis; procedure, shortened: as §1

`NNC(=O)c1ccncc1` [ISONIAZID] was tested. Which MIC90 [1] did it give?
The MIC90 was greater than 40 µg/mL.

What about the MIC90 [2] of the same compound?
The MIC90 was greater than 40 µg/mL.

`O=c1nc(N2CCN(CC3CCCCC3)CC2)sc2c([N+](=O)[O-])cc(C(F)(F)F)cc12` [MACOZINONE] was tested. Which MIC90 [1] did it give?
Its MIC90 is less than 0.016 µg/mL.

And the MIC90 [2]?
Its MIC90 is less than 0.016 µg/mL.

What does the source list for `CO[C@H]1/C=C/O[C@@]2(C)Oc3c(C)c(O)c4c(O)c(c(/C=N/N5CCN(C)CC5)c(O)c4c3C2=O)NC(=O)/C(C)=C\C=C\[C@H](C)[C@H](O)[C@@H](C)[C@@H](O)[C@@H](C)[C@H](OC(C)=O)[C@@H]1C` [RIFAMPIN]?
MIC90 [1]: > 40 µg/mL; MIC90 [2]: > 40 µg/mL

What does the source list for `O=c1nc(N2CCC(CN3CCC(C(F)(F)F)CC3)CC2)sc2c([N+](=O)[O-])cc(C(F)(F)F)cc12`?
MIC90 [1]: < 0.016 µg/mL; MIC90 [2]: < 0.016 µg/mL

For `CN(CC1CCCCC1)C1CCN(c2nc(=O)c3cc(C(F)(F)F)cc([N+](=O)[O-])c3s2)CC1`, which MIC [3] is on record?
Its MIC is 0.016 µg/mL (≈ 0.033 µM).
